{"data": "Experimental data gathered from unrelated publications", "Slc6a3": "Sodium-dependent dopamine transporter (Slc6a3, Rattus norvegicus, UniProt P23977)", "Antigen peptide transporter 1/Antigen peptide transporter 2": "Antigen peptide transporter 1/Antigen peptide transporter 2 (Homo sapiens, UniProt Q03518+Q03519)", "note": "Each line is one published result; the experiments were not run side by side."}
{"SMILES": "COc1ccc2cccc(C(CO)CNC(=O)CF)c2c1 (centres unmarked)", "target": "Melatonin receptor type 1B (MTNR1B, Homo sapiens, UniProt P49286)", "effect on": "cAMP", "action": "agonist", "technique": "TR-FRET", "endpoint": "EC50", "result": "17.8 nM"}
{"SMILES": "CNC(C)C(=O)c1cccc(Cl)c1 (centres unmarked)", "target": "Slc6a3", "effect on": "transporter uptake", "action": "inhibitor", "technique": "radiometric", "endpoint": "IC50", "result": "342 nM"}
{"SMILES": "CC[C@H](C)[C@H](NC(=O)[C@H](CC(C)C)NC(=O)[C@@H](N)CO)C(=O)NCC(=O)N[C@@H](CCCCN)C(=O)N[C@H](C(N)=O)C(C)C", "target": "Proteinase-activated receptor 2 (F2RL1, Homo sapiens, UniProt P55085)", "effect on": "calcium signal", "action": "agonist", "endpoint": "EC50", "result": "28200 nM"}
{"SMILES": "CC[C@H](C)[C@H](NC(=O)[C@H](C)NC(=O)CN)C(=O)N[C@@H](CC(=O)O)C(=O)N[C@@H](CCCCN)C(=O)N1CCC[C@H]1C(=O)N[C@H](C(=O)N[C@@H](CC(C)C)C(=O)N[C@@H](CCCCN)C(=O)O)[C@@H](C)CC", "target": "Antigen peptide transporter 1/Antigen peptide transporter 2", "effect on": "ligand displacement", "endpoint": "IC50", "result": "8200 nM"}
{"SMILES": "CC(NC(C)(C)C)C(=O)c1ccccc1 (centres unmarked)", "target": "Slc6a3", "effect on": "transporter uptake", "action": "inhibitor", "technique": "radiometric", "endpoint": "IC50", "result": "1310 nM"}
{"SMILES": "O=c1c(O)c(-c2ccc(O)c(O)c2)oc2cc(O)cc(O)c12", "target": "CX3C chemokine receptor 1 (CX3CR1, Homo sapiens, UniProt P49238)", "effect on": "β-arrestin recruitment", "action": "antagonist", "endpoint": "IC50", "result": "4500 nM"}
{"SMILES": "COC(=O)C(NC(=O)c1cn(CCCCCO)c2ccccc12)C(C)(C)C (centres unmarked)", "target": "Cannabinoid receptor 1 (Cnr1, Rattus norvegicus, UniProt P20272)", "effect on": "ligand displacement", "technique": "radioligand", "notes": "cell membranes", "endpoint": "IC50", "result": "106 nM"}
{"SMILES": "CSCC[C@H](NC(=O)[C@@H]1CCCN1C(=O)[C@H](CCCNC(=N)N)NC(=O)[C@H](CC(C)C)NC(=O)[C@@H]1CCCN1C(=O)[C@@H](NC(=O)[C@H](C)N)C(C)C)C(=O)N[C@H](C(=O)N[C@@H](Cc1ccc(O)cc1)C(=O)N[C@@H](C)C(=O)O)[C@@H](C)O", "target": "Antigen peptide transporter 1/Antigen peptide transporter 2", "effect on": "ligand displacement", "endpoint": "IC50", "result": "5000 nM"}
